Drawing on ChEMBL document CHEMBL2069295, “Discovery of 6-substituted 4-anilinoquinazolines with dioxygenated rings as novel EGFR tyrosine kinase inhibitors” (Bioorg Med Chem Lett, 2012), this text covers IC50, inhibition of growth and inhibition for 13 compounds.

≈ marks a conversion by molar mass, not a printed value. Calls of active or inactive are those of the source. No cut-off for these calls is given here.

For assay [1], the system named is MCF7. The experiment in a line: cells. The following applies: Homo sapiens.
The subject of assay [2] is B16-F10. In words: cells. As to conditions: Mus musculus.
For assay [3], the system named is A549. In words: Antiproliferative activity against human A549 cells after 24 to 48 hrs by WST1 assay. It is filed as functional, cell-based.
Assay [4] concerns B16-F10. The experiment in a line: Growth inhibition of mouse B16F10 cells at 10 ug/mL after 24 to 48 hrs by WST1 assay. The class given is functional. The following applies: read-out: GI. The gist of the method: (§1)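 Single-concentration growth inhibition at 10 µg/mL, the top concentration used because higher levels precipitated in culture medium. Three separate experiments, each in triplicate.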
For orientation: Tetrazolium dyes change colour on reduction, which living cells bring about.

For another assay, the system named is A-431. The experiment in a line: Antiproliferative activity against human A431 cells after 24 to 48 hrs by WST1 assay. The class given is functional, cell-based.
Assay [5] addresses T1, Epidermal growth factor receptor (Homo sapiens, UniProt P00533). In words: Inhibition of EGFR in human A431 cell lysate using tyrosine/glutamic acid polymer as substrate by ELISA. More on the design: species or system A-431.
Assay [6] has as its target T1, Epidermal growth factor receptor. In words: Inhibition of EGFR in human A431 cells assessed as inhibition of EGF-stimulated autophosphorylation at 100 nM incubated for 1 hr prior to EGF-induction measured after 15 mins by Western blot analysis. It is filed as cell-based. The following applies: A-431. The gist of the method: (§2)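 A431 cells were incubated […] with compound at 10 or 100 nM, then stimulated with EGF. Whole-cell lysates were Western blotted with an anti-phosphotyrosine antibody to detect EGFR autophosphorylation.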
A general note: Immunoblotting shows a protein as a band on a membrane.

Assay [7] relates to MCF7. The experiment in a line: Growth inhibition of human MCF7 cells at 10 ug/mL after 24 to 48 hrs by WST1 assay. The following applies: read-out: GI. The class given is functional. The gist of the method: as §1
Assay [8] relates to A549. In words: Growth inhibition of human A549 cells at 10 ug/mL after 24 to 48 hrs by WST1 assay. The class given is functional. As to conditions: read-out: GI. In short, it runs like this: as §1
The target in assay [9] is Receptor tyrosine-protein kinase erbB-2 (Homo sapiens, UniProt P04626). The experiment in a line: Inhibition of recombinant HER2 expressed in baculovirus infected Sf9 cells using [32P]ATP incubated for 30 mins prior to ATP addition measured after 20 mins by liquid scintillation counting.
Receptor tyrosine-protein kinase erbB-2, sequence (P04626 whole entry): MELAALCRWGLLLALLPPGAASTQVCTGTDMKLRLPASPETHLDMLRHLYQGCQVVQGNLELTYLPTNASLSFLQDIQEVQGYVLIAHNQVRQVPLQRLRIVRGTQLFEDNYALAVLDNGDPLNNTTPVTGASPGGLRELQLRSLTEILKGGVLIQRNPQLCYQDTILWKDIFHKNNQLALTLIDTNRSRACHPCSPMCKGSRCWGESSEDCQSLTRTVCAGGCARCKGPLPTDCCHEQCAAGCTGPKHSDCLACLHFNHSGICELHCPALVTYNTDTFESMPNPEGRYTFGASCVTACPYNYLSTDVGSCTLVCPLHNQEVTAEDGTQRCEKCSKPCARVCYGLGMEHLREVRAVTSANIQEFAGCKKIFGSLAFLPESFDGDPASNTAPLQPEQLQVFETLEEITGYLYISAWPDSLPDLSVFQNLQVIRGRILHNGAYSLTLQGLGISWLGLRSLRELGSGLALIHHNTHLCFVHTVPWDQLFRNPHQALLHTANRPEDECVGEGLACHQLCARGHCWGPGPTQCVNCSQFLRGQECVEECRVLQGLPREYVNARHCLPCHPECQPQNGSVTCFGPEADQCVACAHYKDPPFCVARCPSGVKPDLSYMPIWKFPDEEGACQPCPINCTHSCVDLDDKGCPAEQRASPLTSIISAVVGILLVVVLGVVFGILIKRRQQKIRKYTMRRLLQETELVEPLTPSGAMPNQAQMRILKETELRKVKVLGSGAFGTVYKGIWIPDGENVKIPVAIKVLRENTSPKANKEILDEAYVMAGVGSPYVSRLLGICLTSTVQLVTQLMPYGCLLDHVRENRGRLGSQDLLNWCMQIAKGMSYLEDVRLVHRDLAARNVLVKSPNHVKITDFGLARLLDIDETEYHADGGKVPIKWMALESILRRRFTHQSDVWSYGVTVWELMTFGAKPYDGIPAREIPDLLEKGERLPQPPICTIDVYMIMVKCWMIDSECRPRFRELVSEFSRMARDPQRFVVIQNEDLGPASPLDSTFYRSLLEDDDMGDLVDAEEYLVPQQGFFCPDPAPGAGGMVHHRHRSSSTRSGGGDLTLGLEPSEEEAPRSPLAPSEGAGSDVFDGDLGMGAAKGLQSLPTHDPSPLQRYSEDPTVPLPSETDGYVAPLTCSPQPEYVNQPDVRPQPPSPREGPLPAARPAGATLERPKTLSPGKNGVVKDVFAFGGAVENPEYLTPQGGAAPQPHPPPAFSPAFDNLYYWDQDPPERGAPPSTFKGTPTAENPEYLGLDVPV
For assay [10], the target named is Vascular endothelial growth factor receptor 2 (Homo sapiens, UniProt P35968). In words: Inhibition of VEGFR2 using ATP incubated for 30 mins prior to ATP addition measured after 60 mins by fluorimetry.
Vascular endothelial growth factor receptor 2, sequence (P35968 whole entry): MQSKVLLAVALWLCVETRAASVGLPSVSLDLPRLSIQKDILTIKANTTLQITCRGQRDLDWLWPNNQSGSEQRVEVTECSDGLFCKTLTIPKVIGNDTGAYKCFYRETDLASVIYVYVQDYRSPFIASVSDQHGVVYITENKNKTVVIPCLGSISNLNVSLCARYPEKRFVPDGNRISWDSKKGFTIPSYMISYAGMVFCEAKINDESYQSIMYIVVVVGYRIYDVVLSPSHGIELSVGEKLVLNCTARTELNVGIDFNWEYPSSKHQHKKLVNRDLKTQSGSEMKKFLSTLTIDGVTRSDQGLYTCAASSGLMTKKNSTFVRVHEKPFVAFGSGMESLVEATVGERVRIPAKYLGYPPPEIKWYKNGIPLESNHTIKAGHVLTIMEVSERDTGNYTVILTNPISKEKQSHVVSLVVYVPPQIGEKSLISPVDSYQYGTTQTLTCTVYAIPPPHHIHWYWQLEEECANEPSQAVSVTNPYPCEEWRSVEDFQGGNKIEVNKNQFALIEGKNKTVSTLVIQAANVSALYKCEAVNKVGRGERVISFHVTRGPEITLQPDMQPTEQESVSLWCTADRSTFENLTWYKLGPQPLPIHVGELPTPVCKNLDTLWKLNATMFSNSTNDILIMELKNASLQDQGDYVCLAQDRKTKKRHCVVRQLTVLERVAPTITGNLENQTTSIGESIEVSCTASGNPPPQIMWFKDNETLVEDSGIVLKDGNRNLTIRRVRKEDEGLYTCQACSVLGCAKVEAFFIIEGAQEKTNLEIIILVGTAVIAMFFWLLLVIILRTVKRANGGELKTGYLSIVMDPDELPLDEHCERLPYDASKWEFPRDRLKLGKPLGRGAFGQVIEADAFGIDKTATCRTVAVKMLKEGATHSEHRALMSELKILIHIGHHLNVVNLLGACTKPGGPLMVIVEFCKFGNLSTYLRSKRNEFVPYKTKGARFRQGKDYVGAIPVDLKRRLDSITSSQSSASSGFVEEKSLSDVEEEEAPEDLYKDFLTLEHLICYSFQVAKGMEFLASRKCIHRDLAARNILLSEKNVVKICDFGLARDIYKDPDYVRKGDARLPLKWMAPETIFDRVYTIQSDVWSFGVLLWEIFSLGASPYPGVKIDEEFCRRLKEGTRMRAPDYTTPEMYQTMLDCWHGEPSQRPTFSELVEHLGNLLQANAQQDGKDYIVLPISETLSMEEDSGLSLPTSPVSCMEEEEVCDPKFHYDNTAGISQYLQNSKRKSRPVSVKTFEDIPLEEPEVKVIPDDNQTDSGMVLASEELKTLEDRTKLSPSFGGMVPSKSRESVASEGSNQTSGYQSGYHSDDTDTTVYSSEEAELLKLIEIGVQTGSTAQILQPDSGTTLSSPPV
In assay [11] the target is T1, Epidermal growth factor receptor. The experiment in a line: Inhibition of EGFR in human A431 cells assessed as inhibition of EGF-stimulated autophosphorylation at 10 nM incubated for 1 hr prior to EGF-induction measured after 15 mins by Western blot analysis. The class given is cell-based. The following applies: A-431. In short, it runs like this: as §2

T1 sequence (P00533 whole entry): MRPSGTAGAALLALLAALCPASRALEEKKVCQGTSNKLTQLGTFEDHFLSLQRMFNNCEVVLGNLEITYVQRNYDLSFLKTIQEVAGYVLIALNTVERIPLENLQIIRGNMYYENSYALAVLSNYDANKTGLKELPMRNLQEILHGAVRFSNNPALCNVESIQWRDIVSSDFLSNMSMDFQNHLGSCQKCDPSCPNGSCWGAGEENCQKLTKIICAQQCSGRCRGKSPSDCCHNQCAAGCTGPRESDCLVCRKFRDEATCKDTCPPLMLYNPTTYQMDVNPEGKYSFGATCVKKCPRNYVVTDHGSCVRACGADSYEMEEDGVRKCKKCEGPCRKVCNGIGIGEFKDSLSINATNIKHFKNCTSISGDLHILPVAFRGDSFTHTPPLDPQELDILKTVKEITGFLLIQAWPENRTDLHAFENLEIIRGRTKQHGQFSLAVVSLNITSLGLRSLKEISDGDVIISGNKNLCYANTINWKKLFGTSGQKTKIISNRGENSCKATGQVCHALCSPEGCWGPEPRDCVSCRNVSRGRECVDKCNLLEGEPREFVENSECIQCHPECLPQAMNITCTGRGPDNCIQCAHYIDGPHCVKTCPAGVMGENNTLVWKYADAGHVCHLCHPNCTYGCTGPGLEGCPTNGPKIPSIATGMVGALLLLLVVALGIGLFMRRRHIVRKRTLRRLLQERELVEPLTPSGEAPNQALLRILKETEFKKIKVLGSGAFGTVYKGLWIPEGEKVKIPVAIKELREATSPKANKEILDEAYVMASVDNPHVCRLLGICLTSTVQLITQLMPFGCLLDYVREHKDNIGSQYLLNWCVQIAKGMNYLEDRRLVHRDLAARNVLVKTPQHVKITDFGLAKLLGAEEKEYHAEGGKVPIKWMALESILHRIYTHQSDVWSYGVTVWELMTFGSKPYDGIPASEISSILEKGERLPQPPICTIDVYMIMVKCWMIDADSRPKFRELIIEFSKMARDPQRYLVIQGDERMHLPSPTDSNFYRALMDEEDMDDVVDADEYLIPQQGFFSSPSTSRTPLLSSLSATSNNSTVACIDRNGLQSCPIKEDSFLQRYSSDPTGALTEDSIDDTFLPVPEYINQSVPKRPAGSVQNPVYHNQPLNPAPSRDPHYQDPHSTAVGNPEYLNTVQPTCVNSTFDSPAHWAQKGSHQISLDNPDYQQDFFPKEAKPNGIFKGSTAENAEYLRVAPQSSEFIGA

On to `O=C(Nc1ccc2ncnc(Nc3cccc(Br)c3)c2c1)c1cccc2c1OCCO2`, for which the half-maximal inhibitory concentration (IC50) (commonly the point on the concentration scale where inhibition reaches its midpoint) is 59.5 µg/mL (≈ 125 µM) with MCF7 [1]; more than 100 µg/mL with B16-F10 [2]; 84 µg/mL (≈ 176 µM) in the assay on A549 [3]; 20.3 µg/mL (≈ 42.6 µM) in the assay with A-431; 1630 nM in assay [5]. Further, the inhibition of growth at 10 µg/mL with B16-F10 [4] is less than 50%.

Consider `O=C(Nc1ccc2ncnc(Nc3cccc(Br)c3)c2c1)C1COc2ccccc2O1` (stereo unspecified), for which the inhibition entry in assay [6] is “Active”. In addition, the inhibition of growth at 10 µg/mL with MCF7 [7] was less than 50%. Further, the concentration for half-maximal inhibition (IC50) in the assay on MCF7 [1] was more than 100 µg/mL; with B16-F10 [2], 50.1 µg/mL (≈ 105 µM); with A549 [3], 73.8 µg/mL (≈ 155 µM); in the assay on A-431, 42.9 µg/mL (≈ 89.9 µM); in [5] it was 3680 nM.

As for `Brc1cccc(Nc2ncnc3ccc(NCc4ccc5c(c4)OCCCCO5)cc23)c1`, the 50% inhibitory concentration (IC50) with MCF7 [1] is 32.1 µg/mL (≈ 65.2 µM); in the assay with B16-F10 [2], 20.6 µg/mL (≈ 42 µM); in the assay on A549 [3], more than 100 µg/mL; with A-431, 15 µg/mL (≈ 30.6 µM); in [5], 1140 nM.

`O=C(Nc1ccc2ncnc(Nc3cccc(Cl)c3)c2c1)c1cccc2c1OCCO2`: the inhibition of growth at 10 µg/mL in the assay with MCF7 [7] and with A549 [8] was less than 50% each time. The IC50 in the assay on MCF7 [1] was more than 100 µg/mL; with B16-F10 [2], 9.86 µg/mL (≈ 22.8 µM); in the assay with A549 [3], more than 100 µg/mL; in the assay with A-431, 46.6 µg/mL (≈ 108 µM); in assay [5], 1290 nM.

For the compound `O=C(Nc1ccc2ncnc(Nc3cccc(Cl)c3)c2c1)C1COc2ccccc2O1` (stereo unspecified), the IC50 in the assay on MCF7 [1] was 52.2 µg/mL (≈ 121 µM); in the assay on B16-F10 [2], more than 100 µg/mL; with A549 [3] it was 61.2 µg/mL (≈ 141 µM); in the assay with A-431 it was 19.9 µg/mL (≈ 45.9 µM); in assay [5], 2750 nM. In the assay with B16-F10 [4], the inhibition of growth at 10 µg/mL is less than 50%.

Take `Clc1cccc(Nc2ncnc3ccc(NCc4ccc5c(c4)OCCCO5)cc23)c1`: in [6], the inhibition result was “Active”. Further, the IC50 with MCF7 [1] stood at 4.28 µg/mL (≈ 9.89 µM); in the assay with B16-F10 [2], 2.14 µg/mL (≈ 4.94 µM); with A549 [3], 31 µg/mL (≈ 71.7 µM); in the assay with A-431, 2.59 µg/mL (≈ 5.98 µM); in assay [5], 216 nM.

Consider `Clc1cccc(Nc2ncnc3ccc(NCc4ccc5c(c4)OCCCCO5)cc23)c1`, for which the IC50 with MCF7 [1] was 21.3 µg/mL (≈ 47.7 µM); in the assay with B16-F10 [2] it was 17.5 µg/mL (≈ 39.1 µM); in [9], more than 10000 nM; in the assay with A549 [3] it was 44.8 µg/mL (≈ 100 µM); in assay [10], more than 10000 nM; in the assay with A-431 it was 13.3 µg/mL (≈ 29.8 µM). This compound also displayed a 50% inhibitory concentration (IC50) in assay [5] of 920 nM.

As for `Clc1cccc(Nc2ncnc3ccc(NCc4ccc5c(c4)OCCO5)cc23)c1`, the IC50 with MCF7 [1] was found to be 23.1 µg/mL (≈ 55.3 µM); with B16-F10 [2], 16.3 µg/mL (≈ 39 µM).

In the case of `Brc1cccc(Nc2ncnc3ccc(NCc4ccc5c(c4)OCCCO5)cc23)c1`, the inhibition entry in assay [6] and in [11] was “Active” in each case. For the same compound, the half-inhibitory concentration (IC50) in the assay with MCF7 [1] is 5.02 µg/mL (≈ 10.5 µM); in the assay on B16-F10 [2], 1.99 µg/mL (≈ 4.17 µM); in assay [9], 4800 nM; in the assay with A549 [3], 15.5 µg/mL (≈ 32.5 µM); in assay [10] it was more than 10000 nM; in the assay on A-431, 2.77 µg/mL (≈ 5.8 µM). This compound also returned an IC50 in assay [5] of 98 nM.

Take `COc1cc2ncnc(Nc3cccc(Br)c3)c2cc1OC`: the IC50 in the assay on MCF7 [1] worked out at 3.21 µg/mL (≈ 8.91 µM); with A549 [3], 8.13 µg/mL (≈ 22.6 µM); in the assay on A-431, 2.26 µg/mL (≈ 6.27 µM).

As to `Brc1cccc(Nc2ncnc3ccc(NCc4ccc5c(c4)OCO5)cc23)c1`, the 50% inhibitory concentration (IC50) with MCF7 [1] was 14.5 µg/mL (≈ 32.2 µM); with B16-F10 [2] it was 3.62 µg/mL (≈ 8.06 µM); in the assay on A549 [3] it was 68.7 µg/mL (≈ 153 µM); in the assay with A-431 it was 6.82 µg/mL (≈ 15.2 µM); in assay [5] it was 630 nM.

With `Clc1cccc(Nc2ncnc3ccc(NCc4ccc5c(c4)OCO5)cc23)c1`, the IC50 with MCF7 [1] is 7.36 µg/mL (≈ 18.2 µM); in assay [9], 6500 nM; in assay [10] it was more than 10000 nM.

For the compound `Brc1cccc(Nc2ncnc3ccc(NCc4ccc5c(c4)OCCO5)cc23)c1`, the IC50 in the assay on MCF7 [1] was determined as 10.7 µg/mL (≈ 23.1 µM); with B16-F10 [2] it was 12 µg/mL (≈ 25.9 µM); in the assay on A549 [3], 58.3 µg/mL (≈ 126 µM); with A-431, 12.5 µg/mL (≈ 27.1 µM); in assay [5] it was 1020 nM.
